MT stabilizer: microtubule stabilizers in HeLa cells, primary screen, imaging, high-content imaging; HeLa tubulin immunostaining HCS, 24 h; share of cells brighter than vehicle mean+2SD; % tubulin-high responders, % at 10 µM; actives 0.83% (n = 200,000);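 active = plate Z-score above 3 for both tubulin-high and condensed-nucleus cell shares, with cell loss under 80%, at 10 µM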;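 also: anti alpha tubulin signal scored within the nucleus-defined area of each cell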
EP2 antag: human EP2 receptor antagonists, primary screen, TR-FRET cAMP, C6 glioma cells. Prostaglandin E2 receptor EP2 subtype (Homo sapiens), P43116. C6 glioma cells expressing human EP2; cells stimulated with saturating PGE2. inhibition, % at 25 µM. actives 0.52% (n = 260,000);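 active = percent inhibition above 40 after rounding to a whole number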;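 also: rat C6 glioma host cells with rolipram phosphodiesterase inhibitor present; the protocol text gives 20 µM as final concentration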
Target sequence (P43116 whole entry, looked up): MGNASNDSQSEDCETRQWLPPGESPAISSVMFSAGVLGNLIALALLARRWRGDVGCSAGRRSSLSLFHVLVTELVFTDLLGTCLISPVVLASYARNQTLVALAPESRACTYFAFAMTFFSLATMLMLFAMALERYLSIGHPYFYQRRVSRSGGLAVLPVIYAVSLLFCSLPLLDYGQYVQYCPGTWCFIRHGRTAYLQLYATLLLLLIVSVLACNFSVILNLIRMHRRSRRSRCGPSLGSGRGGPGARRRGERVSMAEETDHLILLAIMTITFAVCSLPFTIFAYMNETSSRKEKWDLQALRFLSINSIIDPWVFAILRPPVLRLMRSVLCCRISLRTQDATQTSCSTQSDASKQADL
EP2 modulator: EP2 receptor modulators, cAMP readout, primary screen, cell-based, HTRF cAMP, PGE2 stimulation. Prostaglandin E2 receptor EP2 subtype (Homo sapiens), P43116. EP2-expressing cells, cAMP HTRF FRET, PGE2 co-stimulation. induction, % at 25 µM. actives 0.83% (n = 260,000). AID 940, 2007;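 active = compounds whose cAMP rise, as percent of the full-agonist control response, exceeds 60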;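 also: rat C6 glioma line stably carrying human EP2 under a CMV promoter; the protocol text gives 20 µM as final concentration; 100% = response of wells given 1 µM PGE2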
bCat nuc transl: modulators of beta-catenin nuclear translocation, primary screen, imaging, HeLa cells, immunofluorescence, high-content. nuclear translocation activity, % at 5 µM. actives 0.3% (n = 190,000);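 active = nuclear translocation activity above 50% at 5 µM, with a well cell count of 50 or more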;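 also: per-cell ratio of nuclear to cytoplasmic median beta-catenin stain intensity; plate controls were DMSO negative control for no effect and GSK-3 inhibitor IX positive control for full effect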
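Assay system: human HeLa cells, native beta-catenin; doses: 5 µM primary, 0.02–20 µM confirmation; incubation: compound treatment 24 h, 37°C, 5% CO2; technique: fluorescence imaging of beta-catenin antibody stain plus DAPI; measure: % activation, nuclear-to-cytoplasmic median beta-catenin signal ratio per cell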
Tb hexokinase: Trypanosoma brucei hexokinase 1 inhibitors, primary screen, biochemical, G6PDH-coupled NADH absorbance, MLSCN library; hexokinase 1 [Trypanosoma brucei]; actives 0.11% (n = 220,000); AID 1430, 2008; recombinant TbHK1, G6PDH-coupled NADH A340; inhibition, % at 10 µM;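 active = inhibition of 50% or more in the single-dose primary screen; inactive = inhibition below 50%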
HMGR II inh: inhibitors of E. faecalis class II HMGR, primary screen, biochemical, Enterococcus faecalis. inhibition, % at 10 µM. actives 0.41% (n = 190,000). purified E. faecalis HMGR, NADPH absorbance 340 nm kinetic. HMG-CoA reductase (Enterococcus faecalis, mvaE). AID 1066, 2008;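 active = inhibition above a set limit, the median over all tested compounds plus 3 SD, cut at about 9.5% in these data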;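 also: enzyme runs in reverse so mevalonate oxidation gives rising NADPH absorbance; 0% = complete reaction with DMSO and 100% = background rate lacking mevalonate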
Active calls of the source: *; / = no result shown; ! = not confirmed by another sample. This is a sample that favours compounds with a hit; in the whole collection about 2.4% have one here.

SMILES	MT stabilizer	EP2 antag	EP2 modulator	bCat nuc transl	Tb hexokinase	HMGR II inh
O=c1[nH]c2cc3c(cc2cc1CN(Cc1cccs1)S(=O)(=O)c1ccccc1)OCCO3	/	11	-11	/	/	/
O=c1c2c3c(sc2[nH]c(=S)n1Cc1ccco1)CCC3	/	40*	44	1	-5	/
O=c1ccn(-c2cccc(C(F)(F)F)c2)nc1-c1ccn(-c2cccc(Cl)c2)n1	1	13	39	0	-10	-5
COc1ccc(N=c2oc3cc(O)ccc3cc2C(=O)Nc2ccccn2)cc1OC	5	43*	-84	-3	-22	-3
O=C(CN1C(=O)[C@@H]2CCCN2C(=O)c2ccccc21)N1CCCC1	/	3	0	/	/	/
CC[n+]1c(/C=C2\Sc3ccc4ccsc4c3N2C)ccc2cc(C)ccc21	/	32	-61	/	/	/
CC1=C(C#N)c2nc(N)c(C#N)c(C)c2/C1=C\c1ccc(C)cc1	3	40*!	-111	0	-5	-4
Cc1ccc2nc(N3C(=O)C(O)=C(C(=O)c4ccco4)C3c3cccs3)sc2c1 (stereo not given)	4	75*!	31	-4	-8	-2
O=C(NC1CCCOC1)c1cnn(-c2ccc(F)cc2)c1 (stereo not given)	/	3	-37	/	/	/
O=C(c1c(F)cccc1F)N1CCC(n2nnc3ccccc3c2=O)CC1	/	5	15	/	/	/
O=C(Cc1c(O)c2ccccc2[nH]c1=O)NCc1ccccc1F	4	10	-8	-2	54*	-6
C=CCn1c(=O)c(C(=O)NCC)c(O)c2ccccc21	/	-1	70*	/	/	/
Cc1ccc(NC(=O)c2cccc(C(=O)OC(C)C)n2)c(Br)c1	2	7	62*	/	1	-3
CCc1ccc2[nH]c(=O)c(CN(Cc3ccc4c(c3)OCO4)Cc3nnnn3C3CCCC3)cc2c1	1	8	54	/	-5	-9
CCOC(=O)c1[nH]c(C)c(CN(CCc2ccccc2)S(C)(=O)=O)c1C	5	9	9	0	2	-3
O=C(C1c2ccccc2C(=O)N2CCc3ccccc3C12)N1CCN(Cc2ccccc2)CC1 (stereo not given)	1	9	23	-1	-3	49*
CC1CCN(C(=O)c2cc3n(n2)C(C(F)(F)F)CC(c2ccco2)N3)CC1 (stereo not given)	/	13	-22	/	/	/
Cc1ccsc1C1Nc2ccc3ncccc3c2C2=C1C(=O)CC(C)(C)C2 (stereo not given)	37*	13	-8	-2	-8	1
O=C(Nc1nc2c(Br)cc(Br)cc2c(=O)s1)c1ccco1	/	13	65*	-1	-20	/
FC(F)(F)c1cccc(CN2CCC(c3cc(-c4cccs4)n[nH]3)CC2)c1	29*	7	-30	0	5	3
COc1ccc(OC)c(/C=N/Nc2nncn2/N=C/c2cc(OC)ccc2OC)c1	32*	29	-95	/	-17	2
O=C1OC(c2cccs2)=N/C1=C/c1ccc(-c2cccc(C(=O)O)c2)o1	4	2	-49	1	1	16*
CCOC(=O)N1CCN(C(=O)Cn2ncc3ccccc32)CC1	4	15	18	-3	4	-6
CCOC(=O)c1c(-c2ccccc2Cl)cn2ccccc12	2	5	54	-1	2	-3
CC(=O)n1cc(C(C[N+](=O)[O-])SCCN)c2ccccc21 (stereo not given)	26*	50*	-50	16	-11	-4
SMILES	MT stabilizer	EP2 antag	EP2 modulator	bCat nuc transl	Tb hexokinase	HMGR II inh
O=C(NCCCN1CCOCC1)C(=O)NCC1CCCO1 (stereo not given)	2	5	9	-2	31	0
O=C(NCc1cccnc1)/C(=C\c1ccc(-c2ccc(Cl)c(Cl)c2)o1)S(=O)(=O)c1ccccc1	35*	2	-48	15	-38	-3
Cc1ccc2cc3c(N)c(C(=O)N4CC(=O)Nc5ccccc54)sc3nc2c1C	/	11	-11	/	/	/
CSCCC(NS(=O)(=O)/C=C/c1ccccc1)C(=O)O (stereo not given)	2	9	25	-3	4	10*
C[N+]1(C)Cc2cc3ccc(Cl)cc3cc2C1	/	5	-7	/	/	/
C=C(c1ccc(OC)cc1)c1ccc(OC)cc1	6	/	3	88*	-1	4
COc1cccc(C(NC(=O)C2CCC(OC)CC2)c2nccn2C)c1OC (stereo not given)	/	12	-35	/	/	/
CCOc1ccc(-c2n[nH]c(C)c2-c2ccccc2OC)c(O)c1	27*	5	-9	3	-3	-1
CCn1cc(C(=O)N2C[C@H](C(=O)O)[C@@H](c3ccc(F)cc3)C2)c(C)n1	/	7	9	/	/	/
COC(=O)[C@]1(C)CCC[C@]2(C)c3ccc(C(C)C)cc3C(=O)CC12 (stereo not given in full)	/	11	43	/	/	/
CC(C)(C)n1ncc2c(=O)n(CC(=O)NCc3ccccc3)cnc21	32*	9	-23	-2	-4	-4
CCn1cc(C(=O)N2CCC(C(=O)c3nccs3)CC2)cn1	/	/	-31	/	/	/
COC(=O)C(=C/C=C/c1ccco1)C(=O)OC	/	7	1	0	-67	/
Nc1ccc(N2C(=O)c3ccccc3C2=O)c(Cl)c1	/	11	-2	/	/	/
Cc1nc(NC(=O)CSc2nnc3c4c5c(sc4ncn23)CCCC5)sc1C	/	9	45	/	/	/
COc1ccc(C(=O)NN(C)c2nc(C(F)(F)F)nc3ccccc23)cc1	8	12	-15	158*	-6	0
Cc1nc(SCC(=O)Nc2ccc(F)cc2)nc2c1CCCC2	/	54*	-82	/	/	/
CCn1cc(CNC(=O)CCSc2nc(-c3ccco3)cc(C(F)(F)F)n2)cn1	43*	7	-30	-1	-13	-2
CN(Cc1ccccc1)c1nc2c(c(=O)[nH]c(=O)n2C)n1CCO	/	12	9	/	/	/
c1ccc(-c2cnc(-c3ccc(-c4ncc(-c5ccccc5)o4)cc3)o2)cc1	/	45*	12	/	/	/
CS(=O)(=O)N(CC(=O)NCc1ccc2c(c1)OCO2)c1cccc(F)c1	/	9	0	/	/	/
O=C1NN(c2ccccc2)C(=O)/C1=C\c1cccc(OC(=O)c2cccs2)c1	1	40*	-42	0	-2	-6

Source: PubChem
